{"source": "the M2OR odorant receptor database", "key": {"OR5K1 (Homo sapiens)": {"molecular_target": "T1, OR5K1 (Homo sapiens) (UniProt Q8NHB7)", "T1 sequence (whole entry)": "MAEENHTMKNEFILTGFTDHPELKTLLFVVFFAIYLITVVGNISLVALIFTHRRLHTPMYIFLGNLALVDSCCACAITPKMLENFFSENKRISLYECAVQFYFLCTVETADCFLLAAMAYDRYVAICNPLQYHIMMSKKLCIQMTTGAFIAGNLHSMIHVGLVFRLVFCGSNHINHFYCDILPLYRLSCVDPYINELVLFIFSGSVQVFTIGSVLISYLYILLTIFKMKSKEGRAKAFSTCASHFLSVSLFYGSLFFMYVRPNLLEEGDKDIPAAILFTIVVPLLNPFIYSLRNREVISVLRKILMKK", "settings": "stereoisomer not certain", "procedure,_shortened": "(§1)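 Transient luciferase assays in mammalian cell lines were common, though methods varied by source. The values come from published papers and their supplementary material, with extra details from the original authors when needed. Responsive refers to a measured signal the original authors judged statistically different from baseline, and non-responsive (inactive) to the remainder.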"}, "OR5M3 (Homo sapiens)": {"molecular_target": "T2, OR5M3 (Homo sapiens) (UniProt Q8NGP4)", "T2 sequence (whole entry)": "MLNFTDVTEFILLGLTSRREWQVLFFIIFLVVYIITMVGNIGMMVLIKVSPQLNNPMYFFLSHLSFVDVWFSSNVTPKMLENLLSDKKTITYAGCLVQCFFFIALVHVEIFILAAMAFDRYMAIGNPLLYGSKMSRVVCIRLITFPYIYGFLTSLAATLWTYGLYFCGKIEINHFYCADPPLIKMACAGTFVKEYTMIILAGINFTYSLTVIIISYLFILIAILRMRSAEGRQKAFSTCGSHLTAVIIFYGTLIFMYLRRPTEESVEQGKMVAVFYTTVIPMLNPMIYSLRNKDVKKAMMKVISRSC", "settings": "stereoisomer not certain", "procedure,_shortened": "as §1"}}}
{"smiles": "CC=CC(=O)C(C)CC", "note": "(stereo not given)", "values": [{"measurement": "odorant receptor agonist call", "setting": "OR5K1 (Homo sapiens)", "value": "inactive"}, {"measurement": "odorant receptor agonist call", "setting": "OR5M3 (Homo sapiens)", "value": "inactive"}]}
{"smiles": "CC=Cc1ccc(OC)cc1", "values": [{"measurement": "odorant receptor agonist call", "setting": "OR5K1 (Homo sapiens)", "value": "inactive"}, {"measurement": "odorant receptor agonist call", "setting": "OR5M3 (Homo sapiens)", "value": "inactive"}]}
{"smiles": "CCCCC1CCC(=O)O1", "note": "(stereo not given)", "values": [{"measurement": "odorant receptor agonist call", "setting": "OR5K1 (Homo sapiens)", "value": "inactive"}, {"measurement": "odorant receptor agonist call", "setting": "OR5M3 (Homo sapiens)", "value": "inactive"}]}
{"smiles": "OCCc1ccccc1", "values": [{"measurement": "odorant receptor agonist call", "setting": "OR5K1 (Homo sapiens)", "value": "inactive"}, {"measurement": "odorant receptor agonist call", "setting": "OR5M3 (Homo sapiens)", "value": "inactive"}]}
{"smiles": "CCCc1ccc(O)c(OC)c1", "values": [{"measurement": "odorant receptor agonist call", "setting": "OR5K1 (Homo sapiens)", "value": "inactive"}, {"measurement": "odorant receptor agonist call", "setting": "OR5M3 (Homo sapiens)", "value": "inactive"}]}
{"smiles": "CCCCCCCCCC(=O)[O-].[H+]", "values": [{"measurement": "odorant receptor agonist call", "setting": "OR5K1 (Homo sapiens)", "value": "inactive"}, {"measurement": "odorant receptor agonist call", "setting": "OR5M3 (Homo sapiens)", "value": "inactive"}]}
{"smiles": "CC(=O)C(C)O", "note": "(stereo not given)", "values": [{"measurement": "odorant receptor agonist call", "setting": "OR5K1 (Homo sapiens)", "value": "inactive"}, {"measurement": "odorant receptor agonist call", "setting": "OR5M3 (Homo sapiens)", "value": "inactive"}]}
{"smiles": "CCCCCCCC(=O)[O-].[H+]", "values": [{"measurement": "odorant receptor agonist call", "setting": "OR5K1 (Homo sapiens)", "value": "inactive"}, {"measurement": "odorant receptor agonist call", "setting": "OR5M3 (Homo sapiens)", "value": "inactive"}]}
{"smiles": "CC(C)c1ccc(C=O)cc1", "values": [{"measurement": "odorant receptor agonist call", "setting": "OR5K1 (Homo sapiens)", "value": "inactive"}, {"measurement": "odorant receptor agonist call", "setting": "OR5M3 (Homo sapiens)", "value": "inactive"}]}
{"smiles": "CCCC=CC=O", "values": [{"measurement": "odorant receptor agonist call", "setting": "OR5K1 (Homo sapiens)", "value": "inactive"}, {"measurement": "odorant receptor agonist call", "setting": "OR5M3 (Homo sapiens)", "value": "inactive"}]}
{"smiles": "O=c1ccc2ccccc2o1", "values": [{"measurement": "odorant receptor agonist call", "setting": "OR5K1 (Homo sapiens)", "value": "inactive"}, {"measurement": "odorant receptor agonist call", "setting": "OR5M3 (Homo sapiens)", "value": "inactive"}]}
{"smiles": "CC1=CC(=O)C(C)O1", "note": "(stereo not given)", "values": [{"measurement": "odorant receptor agonist call", "setting": "OR5M3 (Homo sapiens)", "value": "inactive"}]}
{"smiles": "Cc1cccc(C)c1O", "values": [{"measurement": "odorant receptor agonist call", "setting": "OR5K1 (Homo sapiens)", "value": "inactive"}, {"measurement": "odorant receptor agonist call", "setting": "OR5M3 (Homo sapiens)", "value": "inactive"}]}
